Data reported in ChEMBL document CHEMBL4000256, “Light-Regulated NO Release as a Novel Strategy To Overcome Doxorubicin Multidrug Resistance” (ACS Med Chem Lett, 2017).
The source made the active and inactive calls. No cut-off for these calls is given here.

Key:
Homo sapiens [1] = species on record: Homo sapiens; test: […] in 7 mW/cm'2 irradiated human M14 cells assessed as increase in LDH release at 5 uM measured after 20 mins by spectrophotometric method
[2] = molecular target: T1, Broad substrate specificity ATP-binding cassette transporter ABCG2 (Homo sapiens, UniProt Q9UNQ0); test: Inhibition of BCRP in 7 mW/cm'2 irradiated human M14 cells assessed as nitration of tyrosine in BCRP at 5 uM measured after 20 mins by immunoblotting
T1 sequence (Q9UNQ0 whole entry): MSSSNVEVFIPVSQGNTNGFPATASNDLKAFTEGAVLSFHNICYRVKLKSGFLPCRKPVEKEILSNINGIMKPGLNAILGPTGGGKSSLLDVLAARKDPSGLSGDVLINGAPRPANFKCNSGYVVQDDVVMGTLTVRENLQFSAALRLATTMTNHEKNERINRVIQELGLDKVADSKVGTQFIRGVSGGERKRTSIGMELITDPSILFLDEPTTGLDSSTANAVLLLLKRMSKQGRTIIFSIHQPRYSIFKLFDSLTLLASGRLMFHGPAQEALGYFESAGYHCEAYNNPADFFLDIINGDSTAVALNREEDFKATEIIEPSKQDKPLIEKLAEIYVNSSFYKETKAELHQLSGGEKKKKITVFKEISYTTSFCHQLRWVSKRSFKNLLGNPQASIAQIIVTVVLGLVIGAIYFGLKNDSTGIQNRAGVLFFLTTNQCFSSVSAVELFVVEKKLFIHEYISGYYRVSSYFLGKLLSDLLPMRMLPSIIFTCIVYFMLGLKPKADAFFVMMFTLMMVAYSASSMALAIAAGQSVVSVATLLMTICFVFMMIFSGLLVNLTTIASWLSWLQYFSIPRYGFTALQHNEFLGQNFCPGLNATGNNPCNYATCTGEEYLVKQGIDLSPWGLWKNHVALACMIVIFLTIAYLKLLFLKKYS
Summary of the method: (§1)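 M14 melanoma cells held 20 min at room temperature in PBS under 400 nm light (7 mW/cm2) with 5 μM compound, alone or with equimolar doxorubicin. Nitrated ABC transporters (Pgp, MRP1, MRP4, BCRP) detected by immunoblot.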

[3] = molecular target: T1, Broad substrate specificity ATP-binding cassette transporter ABCG2; test: Inhibition of BCRP in 7 mW/cm'2 irradiated human M14 cells assessed as reduction in BCRP ATPase activity at 5 uM measured after 20 mins by spectrophotometric method
Summary of the method: (§2)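 M14 melanoma cells held 20 min at room temperature in PBS under 400 nm light (7 mW/cm2) with 5 μM compound, alone or with equimolar doxorubicin. Transporter ATPase activity then measured; n = 3.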

Homo sapiens [4] = species on record: Homo sapiens; test: Inhibition of ABC transporter in 7 mW/cm'2 irradiated human M14 cells assessed as increase in nitrite release at 5 uM measured after 20 mins by Griess reagent based spectrophotometric method
Summary of the method: (§3)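 M14 melanoma cells held 20 min at room temperature in PBS, either in the dark or under 400 nm light (7 mW/cm2), with 5 μM compound alone or alongside 5 μM doxorubicin. Nitrite in the supernatant measured by Griess assay, in triplicate, n = 3.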

[5] = Half life in DMEM medium; assay type: physicochemical
Homo sapiens [6] = species on record: Homo sapiens; test: Inhibition of Pgp in 7 mW/cm'2 irradiated human M14 cells assessed as nitration of tyrosine in pgp at 5 uM measured after 20 mins in presence of doxorubicin by immunoblotting; summary of the method: as §1
Fibroblast = test: Dark toxicity against human fibroblasts at 5 uM measured after 20 mins co-incubated with doxorubicin by spectrophotometric method; assay type: cell-based
Summary of the method: (§4)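 Cells (M14 melanoma, human fibroblasts or rat H9c2 cardiomyocytes) kept 20 min at room temperature in PBS in the dark, with 5 μM compound, given alone or with equimolar 5 μM doxorubicin. Cytotoxicity read as extracellular LDH release. Triplicate measurements, n = 3.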

M14 [7] = test: Dark toxicity in human M14 cells assessed as increase in nitrite levels at 5 uM measured after 20 mins in presence of doxorubicin by Griess reagent based spectrophotometric method; assay type: cell-based; settings: m14, 20 min; summary of the method: as §3
M14 [8] = test: Dark toxicity in human M14 cells assessed as increase in LDH release at 5 uM measured after 20 mins by spectrophotometric method; assay type: cell-based; settings: m14, 20 min; summary of the method: as §4
[9] = molecular target: Multidrug resistance-associated protein 1 (Homo sapiens, UniProt P33527); test: Inhibition of MRP1 in 7 mW/cm'2 irradiated human M14 cells assessed as reduction in ATPase activity at 5 uM measured after 20 mins in presence of doxorubicin by immunoblotting; summary of the method: as §2
Sequence of Multidrug resistance-associated protein 1 (P33527 whole entry): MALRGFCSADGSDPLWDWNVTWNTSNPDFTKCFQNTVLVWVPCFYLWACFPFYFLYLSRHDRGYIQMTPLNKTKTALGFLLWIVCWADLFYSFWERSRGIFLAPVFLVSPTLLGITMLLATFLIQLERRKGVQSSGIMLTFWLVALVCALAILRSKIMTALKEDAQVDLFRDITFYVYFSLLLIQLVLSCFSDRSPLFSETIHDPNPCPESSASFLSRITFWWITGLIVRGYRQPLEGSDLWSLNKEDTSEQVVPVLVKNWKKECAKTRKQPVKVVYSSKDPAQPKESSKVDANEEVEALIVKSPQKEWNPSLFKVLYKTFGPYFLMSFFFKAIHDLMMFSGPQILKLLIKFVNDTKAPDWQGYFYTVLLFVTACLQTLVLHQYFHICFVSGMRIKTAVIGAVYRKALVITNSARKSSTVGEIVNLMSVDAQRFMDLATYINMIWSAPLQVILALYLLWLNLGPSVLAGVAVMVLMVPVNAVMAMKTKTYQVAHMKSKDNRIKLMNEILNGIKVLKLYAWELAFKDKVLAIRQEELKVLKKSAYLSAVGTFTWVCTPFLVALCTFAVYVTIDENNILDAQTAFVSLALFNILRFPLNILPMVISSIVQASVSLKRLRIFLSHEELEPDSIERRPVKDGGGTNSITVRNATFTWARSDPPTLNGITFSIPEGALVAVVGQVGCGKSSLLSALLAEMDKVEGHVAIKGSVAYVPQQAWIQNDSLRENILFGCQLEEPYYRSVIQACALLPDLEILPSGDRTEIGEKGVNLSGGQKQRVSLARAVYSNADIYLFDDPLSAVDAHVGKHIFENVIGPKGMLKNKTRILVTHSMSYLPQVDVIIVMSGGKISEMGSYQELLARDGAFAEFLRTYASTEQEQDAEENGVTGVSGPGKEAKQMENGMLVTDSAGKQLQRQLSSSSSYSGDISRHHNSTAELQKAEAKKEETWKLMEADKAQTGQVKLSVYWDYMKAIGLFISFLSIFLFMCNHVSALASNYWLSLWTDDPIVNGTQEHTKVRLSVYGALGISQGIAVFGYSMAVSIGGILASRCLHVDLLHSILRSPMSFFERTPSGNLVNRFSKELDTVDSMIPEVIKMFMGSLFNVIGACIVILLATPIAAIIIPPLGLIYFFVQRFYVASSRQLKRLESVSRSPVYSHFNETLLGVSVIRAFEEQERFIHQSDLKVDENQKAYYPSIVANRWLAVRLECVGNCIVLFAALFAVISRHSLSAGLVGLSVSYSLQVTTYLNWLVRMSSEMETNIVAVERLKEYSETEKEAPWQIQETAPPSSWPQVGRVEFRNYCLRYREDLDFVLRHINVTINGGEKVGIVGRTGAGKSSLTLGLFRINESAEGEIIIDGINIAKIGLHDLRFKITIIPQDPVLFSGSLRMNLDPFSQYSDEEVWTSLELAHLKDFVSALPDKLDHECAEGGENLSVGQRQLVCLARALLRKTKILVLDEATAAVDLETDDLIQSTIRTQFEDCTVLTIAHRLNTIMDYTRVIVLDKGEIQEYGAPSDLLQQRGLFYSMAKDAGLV

Structure (SMILES)	inhibition (Homo sapiens [1])	inhibition (INH) [2]	inhibition (INH) [3]	inhibition (Homo sapiens [4])	half-life [5] [min]	inhibition (Homo sapiens [6])	Activity (Fibroblast)	Activity (M14 [7])	Activity (M14 [8])	inhibition (INH) [9]
COc1cccc2c1C(=O)c1c(O)c3c(c(O)c1C2=O)C[C@@](O)(C(=O)COC(=O)c1ccc(C(=O)NCCCNc2ccc([N+](=O)[O-])c(C(F)(F)F)c2)cc1)C[C@@H]3O[C@H]1C[C@H](N)[C@H](O)[C@H](C)O1.Cl	Active	Active	Active	Active	> 1440	–	–	–	–	–
NCCCNc1ccc([N+](=O)[O-])c(C(F)(F)F)c1	–	Active	Active	Active	–	Active	Non-Toxic	Non-Toxic	Non-Toxic	Active
